Results from ChEMBL document CHEMBL4325827, “Bifidenone: Structure-Activity Relationship and Advanced Preclinical Candidate” (J Med Chem, 2018).

Assays:
[1] = Plasma concentration in Crl:NU(NCr)-Foxn1 nu mouse xenografted with human NCI-H460 cells at 40 mg/kg, ip injected via vehicle solution measured at 1 hr post injection by LC-MS analysis; format: ADME, organism-based; details: in vivo
Procedure, shortened: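 Male Nu/Nu mice, some bearing NCI-H460 or LOX-IMVI xenografts, given a single ip dose at 3 mL/kg. Organic vehicle components were dissolved first, with the aqueous part added gradually. Mice were euthanized at 1 h or 3 h. Cardiac blood was taken into NaEDTA/NaF plasma separator tubes. Quantification used loratadine internal standard against a spiked blank-plasma curve. Tumours were run as duplicate ~200 mg samples homogenized in 3% SDS and extracted twice with ethyl acetate, assuming 1 g tissue = 1 mL.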

[2] = tested on: UO-31; assay: Antiproliferative activity against taxane-resistant human UO31 cells after 72 hrs by CellTiter 96 aqueous nonradioactive cell proliferation assay; format: functional, cell-based; details: UO-31, 72 h
[3] = tested on: HCT-15; assay: Antiproliferative activity against taxane-resistant human HCT15 cells after 72 hrs by CellTiter 96 aqueous nonradioactive cell proliferation assay; format: functional, cell-based; details: HCT-15, 72 h
Procedure, shortened: (§1)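 Antiproliferation in cultured tumour cells, at least 3 replicate wells per concentration per experiment. NCI-H460 came from ATCC. M14, NCI/ADR-RES, OVCAR-4, HCT-15, ACHN and SF-295 came from the National Cancer Institute. IC50 reported from single experiments where no SD is given.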

[4] = tested on: ACHN; assay: Antiproliferative activity against taxane-resistant human ACHN cells after 72 hrs by CellTiter 96 aqueous nonradioactive cell proliferation assay; format: functional, cell-based; procedure, shortened: as §1
[5] = tested on: SF-295; assay: Antiproliferative activity against taxane-resistant human SF295 cells after 72 hrs by CellTiter 96 aqueous nonradioactive cell proliferation assay; format: functional, cell-based; details: SF-295, 72 h; procedure, shortened: as §1
[6] = tested on: UO-31; assay: Potency index, ratio of paclitaxel IC50 to compound IC50 for taxane-resistant human UO31 cells after 72 hrs by CellTiter 96 aqueous nonradioactive cell proliferation assay; format: functional
[7] = tested on: EKVX; assay: Potency index, ratio of paclitaxel IC50 to compound IC50 for taxane-resistant human EKVX cells after 72 hrs by CellTiter 96 aqueous nonradioactive cell proliferation assay; format: functional
[8] = tested on: SF-295; assay: Potency index, ratio of paclitaxel IC50 to compound IC50 for taxane-resistant human SF295 cells after 72 hrs by CellTiter 96 aqueous nonradioactive cell proliferation assay; format: functional
[9] = Toxicity in Crl:NU(NCr)-Foxn1 nu mouse xenografted with human NCI-H460 cells assessed as mortality at 60 mg/kg, ip qd administered for 3 consecutive days followed by 2 days of rest for 3 cycles; format: organism-based; details: in vivo, 48 h
Procedure, shortened: (§2)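 Female athymic nude mice bearing subcutaneous xenografts started from cultured human tumor cells. Mice were split into vehicle and treatment groups once tumors reached about 75-200 mm3. Dosing was ip at 5-10 mL/kg in 22% ethanol, 38% PEG400, 40% 20 mM Na citrate pH 5.0. Deaths per group were recorded alongside maximum mean bodyweight loss.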

[10] = Toxicity in Crl:NU(NCr)-Foxn1 nu mouse xenografted with human […] cells assessed as mortality at 40 mg/kg, ip qd administered for 3 consecutive days followed by 2 days of rest for 3 cycles; format: organism-based; details: in vivo, 48 h
Procedure, shortened: (§3)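 Female athymic nude mice bearing subcutaneous NCI-H522 xenografts started from tumor fragments kept by continuous in vivo passage. Mice were grouped once tumors reached about 75-200 mm3. Dosing was ip at 5-10 mL/kg in 22% ethanol, 38% PEG400, 40% 20 mM Na citrate pH 5.0. Deaths per group were recorded with maximum mean bodyweight loss.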

[11] = Toxicity in Crl:NU(NCr)-Foxn1 nu mouse xenografted with human […] cells assessed as mortality at 60 mg/kg, ip qd administered for 3 consecutive days followed by 2 days of rest for 3 cycles; format: organism-based; details: in vivo, 48 h; procedure, shortened: as §3
[12] = Toxicity in Crl:NU(NCr)-Foxn1 nu mouse xenografted with human NCI-H69 cells assessed as mortality at 60 mg/kg, ip dosed on day 1 followed by 4 days rest and subsequently dosed at 60 mg/kg, ip qd administered for 3 consecutive days followed by 2 days of rest for 2 cycles; format: organism-based; details: in vivo; procedure, shortened: as §2
[13] = Toxicity in Crl:NU(NCr)-Foxn1 nu mouse xenografted with human LOX-IMVI cells assessed as mortality at 40 mg/kg, ip qd administered for 5 consecutive days; format: organism-based; details: in vivo; procedure, shortened: as §2
[14] = Toxicity in Crl:NU(NCr)-Foxn1 nu mouse xenografted with human NCI-H460 cells assessed as maximum body weight loss at 40 mg/kg, ip qd administered for 3 consecutive days followed by 2 days of rest for 3 cycles measured after 7 days post dose relative to control; format: organism-based; details: in vivo, 168 h
Procedure, shortened: (§4)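 Female athymic nude mice bearing subcutaneous xenografts, started from cultured cells (NCI-H460, Calu-6, NCI-H69, LOX-IMVI) or from serially passaged tumour fragments (NCI-H522). Mice were grouped into vehicle and treatment arms at tumour volumes of about 75-200 mm3. Dosing was ip at 5-10 mL/kg in 22% ethanol, 38% PEG400, 40% 20 mM Na citrate pH 5.0. Caliper volumes were taken as (length × width2)/2. Treated and control delta weights were median tumour weight minus staging-day median.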

[15] = (§5) Toxicity in Crl:NU(NCr)-Foxn1 nu mouse xenografted with human Calu6 cells assessed as maximum body weight loss at 60 mg/kg, ip qd administered for 3 consecutive days followed by 2 days of rest for 4 cycles measured after 2 days post dose relative to control; format: organism-based; details: in vivo, 48 h; procedure, shortened: as §4
[16] = as §5, with “human NCI-H69” for “human Calu6”, “loss at 60 mg/kg, ip dosed on day 1 followed by 4 days rest and subsequently dosed” for “loss”, “for 2” for “for 4”, “after 3” for “after 2”; format: organism-based; details: in vivo, 72 h; procedure, shortened: as §4
[17] = as §5, with “human NCI-H69” for “human Calu6”, “at 70 mg/kg, ip dosed on day 1 followed by 4 days rest and subsequently dosed at 70” for “at 60”, “for 2” for “for 4”, “after 3” for “after 2”; format: organism-based; details: in vivo, 72 h; procedure, shortened: as §4
[18] = tested on: NCI-H522; assay: Antitumor activity against human NCI-H522 cells xenografted in Crl:NU(NCr)-Foxn1 nu mouse assessed as tumor growth inhibition at 40 mg/kg, ip qd administered for 3 consecutive days followed by 2 days of rest for 3 cycles relative to control; format: functional; details: 48 h, read-out: TGI; procedure, shortened: as §4
[19] = tested on: NCI-H522; assay: Antitumor activity against human NCI-H522 cells xenografted in Crl:NU(NCr)-Foxn1 nu mouse assessed as tumor growth inhibition at 50 mg/kg, ip qd administered for 3 consecutive days followed by 2 days of rest for 3 cycles relative to control; format: functional; details: 48 h, read-out: TGI; procedure, shortened: as §4
[20] = tested on: Calu-6; assay: (§6) Antitumor activity against human Calu6 cells xenografted in Crl:NU(NCr)-Foxn1 nu mouse assessed as tumor growth inhibition at 60 mg/kg, ip qd administered for 3 consecutive days followed by 2 days of rest for 4 cycles relative to control; format: functional; details: Calu-6, ip, 48 h, read-out: TGI; procedure, shortened: as §4
[21] = tested on: NCI-H69; assay: as §6, with “NCI-H69” for “Calu6”, “70 mg/kg, ip dosed on day 1 followed by 4 days rest and subsequently dosed at 70” for “60”, “2” for “4”; format: functional; details: read-out: TGI; procedure, shortened: as §4
[22] = tested on: LOX IMVI; assay: Antitumor activity against human LOXIMVI cells xenografted in Crl:NU(NCr)-Foxn1 nu mouse assessed as tumor growth inhibition at 30 mg/kg, ip qd relative to control; details: read-out: TGI

## C=CC[C@H]1C[C@]2([C@H](C)Cc3cc(O)c(OC)cc3F)OCOC2=CC1=O
[1]
  Drug uptake: Active
[2]
  IC50: 7 nM
[3]
  IC50: 14 nM
[4]
  IC50: 12 nM
[5]
  IC50: 9.6 nM
[6]
  Ratio IC50: 34
[7]
  Ratio IC50: 21
[8]
  Ratio IC50: 6
[9]
  Activity: Non-Toxic
[10]
  Activity: Non-Toxic
[11]
  Activity: Non-Toxic
[12]
  Activity: Non-Toxic
[13]
  Activity: Non-Toxic
[14]
  Activity: 7%
[15]
  Activity: 2%
[16]
  Activity: 6%
[17]
  Activity: 9%
[18]
  inhibition in vivo at 40 mg/kg: 54%
[19]
  inhibition in vivo at 50 mg/kg: 69%
[20]
  inhibition in vivo at 60 mg/kg: 63%
[21]
  inhibition in vivo at 70 mg/kg: 84%
[22]
  inhibition in vivo at 30 mg/kg: 63%
